From ChEMBL document CHEMBL1151851, “Antioxidant Lignans from the Fruits of Broussonetia papyrifera” (J Nat Prod, 2009)
The source made the active and inactive calls. The calls are words filed in the database; no cut-off is given here.

How the values were obtained:
[1] = system: PC-12; test: Antioxidant activity against H2O2-induced impairment in rat PC12 cells at 0.16 to 100 uM after 3 hrs by MTT assay; format: functional, cell-based
Summary of the method: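 PC12 cells in RPMI 1640 with 5% fetal calf serum, 10% horse serum, penicillin/streptomycin and 20 mM L-glutamine. Seeded at 1 × 10^6/mL, 24 h at 37 °C, 5% CO2. Then exposed to H2O2 (200 µM final) together with compound (0.16–100 µM final) for 3 h. PBS rinse, MTT 0.4 mg/mL for 4 h at 37 °C, DMSO solubilization, OD 570 nm. Viability %, n = 6, mean ± SD.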

[2] = system: Radical scavenging activity; test: Antioxidant activity assessed as DPPH radical scavenging activity after 30 mins by spectrophotometry; format: functional

Compound	Activity [1]	IC50 [2] [µM]
COc1cc(CCCO)cc2c1O[C@H](c1ccc(O)cc1)[C@H]2CO	Active	–
COc1cc([C@H](O)[C@@H](CO)Oc2ccc(/C=C/CO)cc2OC)ccc1O (relative stereo)	Active	60.9
COc1cc(C(=O)CCO)cc2c1O[C@H](c1ccc(O)cc1)[C@H]2CO (relative stereo)	Active	–
COc1cc(C(=O)[C@@H]2CO[C@H](c3ccc(O)cc3)[C@H]2CO)ccc1O[C@H](CO)[C@@H](O)c1ccc(O)cc1 (relative stereo)	Active	–
COc1cc([C@H]2OC[C@H]3[C@@H]2CO[C@@H]3c2ccc(O)cc2)cc2c1O[C@H](c1ccc(O)cc1)[C@H]2CO (relative stereo)	Active	–
COC(c1ccc(O)cc1)[C@H]1CO[C@@H](c2ccc(O)cc2)[C@@H]1CO (relative stereo) [CHUSHIZISIN G]	–	281
COc1cc(/C=C/CO)ccc1O[C@H](CO)[C@H](O)c1ccc(O)cc1 (relative stereo) [CHUSHIZISINS A]	Active	237
COc1cc(/C=C/CO)ccc1O[C@H](CO)[C@@H](O)c1ccc(O)cc1 (relative stereo) [CHUSHIZISINS B]	–	156
COc1cc(CCCO)ccc1O[C@H](CO)[C@@H](O)c1ccc(O)cc1 (relative stereo) [CHUSHIZISINS D]	–	274
